From ChEMBL document CHEMBL4219109, “Design, synthesis and biological evaluation of novel hydroxamic acid based histone deacetylase 6 selective inhibitors bearing phenylpyrazol scaffold as surface recognition motif” (Bioorg Med Chem, 2018)

How the values were obtained:
Histone deacetylase 2 = Histone deacetylase 2 (Homo sapiens, UniProt Q92769); assay: Inhibition of full length recombinant human C-terminal His-tagged HDAC2 expressed in baculovirus infected sf9 cells using Boc-Lys-(Ac)-AMC as substrate preincubated for 15 mins followed by substrate addition measured after 60 mins by fluorescence assay
Sequence of Histone deacetylase 2 (Q92769 whole entry): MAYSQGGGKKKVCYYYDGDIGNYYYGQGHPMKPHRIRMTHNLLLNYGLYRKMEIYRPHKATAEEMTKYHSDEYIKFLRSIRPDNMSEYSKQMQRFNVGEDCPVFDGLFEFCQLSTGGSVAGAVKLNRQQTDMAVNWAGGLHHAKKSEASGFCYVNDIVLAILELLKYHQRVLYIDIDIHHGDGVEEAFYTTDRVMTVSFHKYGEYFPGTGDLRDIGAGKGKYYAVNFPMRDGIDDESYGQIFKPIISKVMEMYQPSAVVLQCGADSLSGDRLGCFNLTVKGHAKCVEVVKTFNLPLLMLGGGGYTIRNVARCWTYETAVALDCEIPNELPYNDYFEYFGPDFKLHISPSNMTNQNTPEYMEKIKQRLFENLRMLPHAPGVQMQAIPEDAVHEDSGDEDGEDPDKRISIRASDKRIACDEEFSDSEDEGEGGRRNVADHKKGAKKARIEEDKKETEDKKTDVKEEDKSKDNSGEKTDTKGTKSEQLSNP

A549 = assay: Antiproliferative activity against human A549 cells after 96 hrs by MTT assay; format: functional
How it was run: (§1)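 Cells from Shanghai Cell Bank; A549 grown in high-glucose DMEM and HepG2 in MEM, both with 10% FBS plus penicillin/streptomycin, at 37°C in 5% CO₂. Seeded at 1.5-3.5×10⁴ cells/well for 24 h, then given graded compound concentrations for 96 h. MTT solution (2 mg/mL) added for 4 h, formazan dissolved in DMSO, A570 read. Growth expressed as treated/untreated cell number ratio.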

Histone deacetylase 8 = target: T1, Histone deacetylase 8 (Homo sapiens, UniProt Q9BY41); assay: Inhibition of full length recombinant human C-terminal His-tagged HDAC8 expressed in baculovirus infected sf9 cells using Boc-Lys-(TFA)-AMC as substrate preincubated for 15 mins followed by substrate addition measured after 60 mins by fluorescence assay
T1 sequence (Q9BY41 whole entry): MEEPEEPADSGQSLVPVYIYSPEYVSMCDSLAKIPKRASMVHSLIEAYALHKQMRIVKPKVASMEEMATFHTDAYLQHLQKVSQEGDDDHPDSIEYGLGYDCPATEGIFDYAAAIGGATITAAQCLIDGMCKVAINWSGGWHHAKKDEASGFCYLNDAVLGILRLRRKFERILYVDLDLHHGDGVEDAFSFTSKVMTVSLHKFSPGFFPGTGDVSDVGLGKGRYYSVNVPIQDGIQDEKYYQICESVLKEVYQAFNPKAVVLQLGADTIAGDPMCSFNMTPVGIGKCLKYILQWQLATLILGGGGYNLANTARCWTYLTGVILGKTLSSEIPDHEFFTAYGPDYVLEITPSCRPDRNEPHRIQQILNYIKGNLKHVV

[1] = target: T2, Protein deacetylase HDAC6 (Homo sapiens, UniProt Q9UBN7); assay: Inhibition of full length recombinant human N-terminal GST-tagged HDAC6 expressed in baculovirus infected sf9 cells using Boc-Lys-(Ac)-AMC as substrate preincubated for 15 mins followed by substrate addition measured after 60 mins by fluorescence assay
T2 sequence (Q9UBN7 whole entry): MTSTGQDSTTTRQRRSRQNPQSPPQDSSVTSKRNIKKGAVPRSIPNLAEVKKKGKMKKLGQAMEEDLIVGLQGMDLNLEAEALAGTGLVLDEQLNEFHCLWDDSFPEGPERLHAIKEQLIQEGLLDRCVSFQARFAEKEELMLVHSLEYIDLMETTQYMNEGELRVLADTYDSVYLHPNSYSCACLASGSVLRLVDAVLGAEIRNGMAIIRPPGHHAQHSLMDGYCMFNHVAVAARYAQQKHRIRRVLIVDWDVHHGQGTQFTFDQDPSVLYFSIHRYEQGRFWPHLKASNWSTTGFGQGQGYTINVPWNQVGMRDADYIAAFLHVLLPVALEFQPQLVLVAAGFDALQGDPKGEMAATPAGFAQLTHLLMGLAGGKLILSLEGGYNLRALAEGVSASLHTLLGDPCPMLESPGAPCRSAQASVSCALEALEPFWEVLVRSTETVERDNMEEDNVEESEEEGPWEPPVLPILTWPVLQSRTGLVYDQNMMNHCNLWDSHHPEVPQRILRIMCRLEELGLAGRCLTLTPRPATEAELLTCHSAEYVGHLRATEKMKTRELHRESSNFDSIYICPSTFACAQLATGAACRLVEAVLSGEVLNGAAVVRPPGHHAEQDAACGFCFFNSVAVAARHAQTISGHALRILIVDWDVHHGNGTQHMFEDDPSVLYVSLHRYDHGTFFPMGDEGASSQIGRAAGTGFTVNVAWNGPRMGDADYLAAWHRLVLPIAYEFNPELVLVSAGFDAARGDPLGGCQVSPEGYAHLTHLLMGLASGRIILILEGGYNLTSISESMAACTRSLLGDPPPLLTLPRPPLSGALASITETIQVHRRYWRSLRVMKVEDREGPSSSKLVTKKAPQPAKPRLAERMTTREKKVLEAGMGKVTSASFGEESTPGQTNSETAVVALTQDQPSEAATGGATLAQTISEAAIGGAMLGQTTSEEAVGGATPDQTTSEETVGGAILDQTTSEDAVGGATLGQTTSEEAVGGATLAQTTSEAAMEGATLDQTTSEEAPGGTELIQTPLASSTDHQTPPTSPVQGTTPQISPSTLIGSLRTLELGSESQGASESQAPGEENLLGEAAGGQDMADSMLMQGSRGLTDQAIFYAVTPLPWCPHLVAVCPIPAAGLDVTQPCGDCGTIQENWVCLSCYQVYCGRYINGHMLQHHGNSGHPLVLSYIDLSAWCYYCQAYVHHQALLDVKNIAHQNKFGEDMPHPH

HepG2 = assay: Antiproliferative activity against human HepG2 cells after 96 hrs by MTT assay; format: functional; how it was run: as §1
[2] = target: Histone deacetylase 3/Nuclear receptor corepressor 2 (HDAC3/NCoR2) (Homo sapiens, UniProt O15379); assay: Inhibition of full length recombinant human C-terminal His-tagged HDAC3/N-terminal GST-tagged NCOR2 (395 to 489 residues) expressed in baculovirus infected sf9 cells using Boc-Lys-(Ac)-AMC as substrate preincubated for 15 mins followed by substrate addition measured after 60 mins by fluorescence assay
Sequence of Histone deacetylase 3/Nuclear receptor corepressor 2 (HDAC3/NCoR2) (O15379 whole entry, the tested form may be a part): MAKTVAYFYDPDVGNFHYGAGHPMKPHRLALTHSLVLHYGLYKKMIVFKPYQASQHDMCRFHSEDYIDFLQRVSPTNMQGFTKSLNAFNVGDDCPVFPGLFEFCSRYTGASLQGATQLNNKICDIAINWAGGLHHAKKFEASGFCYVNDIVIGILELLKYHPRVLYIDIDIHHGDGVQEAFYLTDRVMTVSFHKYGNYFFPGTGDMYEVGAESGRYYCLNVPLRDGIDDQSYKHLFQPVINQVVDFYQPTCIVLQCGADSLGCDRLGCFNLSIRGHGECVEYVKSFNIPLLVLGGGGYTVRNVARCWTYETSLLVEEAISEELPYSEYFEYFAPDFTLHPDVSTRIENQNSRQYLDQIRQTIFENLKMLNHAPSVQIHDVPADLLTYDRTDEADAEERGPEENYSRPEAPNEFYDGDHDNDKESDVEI
Sequence of Histone deacetylase 3/Nuclear receptor corepressor 2 (HDAC3/NCoR2) (Q9Y618 whole entry, further chain, the tested form may be a part): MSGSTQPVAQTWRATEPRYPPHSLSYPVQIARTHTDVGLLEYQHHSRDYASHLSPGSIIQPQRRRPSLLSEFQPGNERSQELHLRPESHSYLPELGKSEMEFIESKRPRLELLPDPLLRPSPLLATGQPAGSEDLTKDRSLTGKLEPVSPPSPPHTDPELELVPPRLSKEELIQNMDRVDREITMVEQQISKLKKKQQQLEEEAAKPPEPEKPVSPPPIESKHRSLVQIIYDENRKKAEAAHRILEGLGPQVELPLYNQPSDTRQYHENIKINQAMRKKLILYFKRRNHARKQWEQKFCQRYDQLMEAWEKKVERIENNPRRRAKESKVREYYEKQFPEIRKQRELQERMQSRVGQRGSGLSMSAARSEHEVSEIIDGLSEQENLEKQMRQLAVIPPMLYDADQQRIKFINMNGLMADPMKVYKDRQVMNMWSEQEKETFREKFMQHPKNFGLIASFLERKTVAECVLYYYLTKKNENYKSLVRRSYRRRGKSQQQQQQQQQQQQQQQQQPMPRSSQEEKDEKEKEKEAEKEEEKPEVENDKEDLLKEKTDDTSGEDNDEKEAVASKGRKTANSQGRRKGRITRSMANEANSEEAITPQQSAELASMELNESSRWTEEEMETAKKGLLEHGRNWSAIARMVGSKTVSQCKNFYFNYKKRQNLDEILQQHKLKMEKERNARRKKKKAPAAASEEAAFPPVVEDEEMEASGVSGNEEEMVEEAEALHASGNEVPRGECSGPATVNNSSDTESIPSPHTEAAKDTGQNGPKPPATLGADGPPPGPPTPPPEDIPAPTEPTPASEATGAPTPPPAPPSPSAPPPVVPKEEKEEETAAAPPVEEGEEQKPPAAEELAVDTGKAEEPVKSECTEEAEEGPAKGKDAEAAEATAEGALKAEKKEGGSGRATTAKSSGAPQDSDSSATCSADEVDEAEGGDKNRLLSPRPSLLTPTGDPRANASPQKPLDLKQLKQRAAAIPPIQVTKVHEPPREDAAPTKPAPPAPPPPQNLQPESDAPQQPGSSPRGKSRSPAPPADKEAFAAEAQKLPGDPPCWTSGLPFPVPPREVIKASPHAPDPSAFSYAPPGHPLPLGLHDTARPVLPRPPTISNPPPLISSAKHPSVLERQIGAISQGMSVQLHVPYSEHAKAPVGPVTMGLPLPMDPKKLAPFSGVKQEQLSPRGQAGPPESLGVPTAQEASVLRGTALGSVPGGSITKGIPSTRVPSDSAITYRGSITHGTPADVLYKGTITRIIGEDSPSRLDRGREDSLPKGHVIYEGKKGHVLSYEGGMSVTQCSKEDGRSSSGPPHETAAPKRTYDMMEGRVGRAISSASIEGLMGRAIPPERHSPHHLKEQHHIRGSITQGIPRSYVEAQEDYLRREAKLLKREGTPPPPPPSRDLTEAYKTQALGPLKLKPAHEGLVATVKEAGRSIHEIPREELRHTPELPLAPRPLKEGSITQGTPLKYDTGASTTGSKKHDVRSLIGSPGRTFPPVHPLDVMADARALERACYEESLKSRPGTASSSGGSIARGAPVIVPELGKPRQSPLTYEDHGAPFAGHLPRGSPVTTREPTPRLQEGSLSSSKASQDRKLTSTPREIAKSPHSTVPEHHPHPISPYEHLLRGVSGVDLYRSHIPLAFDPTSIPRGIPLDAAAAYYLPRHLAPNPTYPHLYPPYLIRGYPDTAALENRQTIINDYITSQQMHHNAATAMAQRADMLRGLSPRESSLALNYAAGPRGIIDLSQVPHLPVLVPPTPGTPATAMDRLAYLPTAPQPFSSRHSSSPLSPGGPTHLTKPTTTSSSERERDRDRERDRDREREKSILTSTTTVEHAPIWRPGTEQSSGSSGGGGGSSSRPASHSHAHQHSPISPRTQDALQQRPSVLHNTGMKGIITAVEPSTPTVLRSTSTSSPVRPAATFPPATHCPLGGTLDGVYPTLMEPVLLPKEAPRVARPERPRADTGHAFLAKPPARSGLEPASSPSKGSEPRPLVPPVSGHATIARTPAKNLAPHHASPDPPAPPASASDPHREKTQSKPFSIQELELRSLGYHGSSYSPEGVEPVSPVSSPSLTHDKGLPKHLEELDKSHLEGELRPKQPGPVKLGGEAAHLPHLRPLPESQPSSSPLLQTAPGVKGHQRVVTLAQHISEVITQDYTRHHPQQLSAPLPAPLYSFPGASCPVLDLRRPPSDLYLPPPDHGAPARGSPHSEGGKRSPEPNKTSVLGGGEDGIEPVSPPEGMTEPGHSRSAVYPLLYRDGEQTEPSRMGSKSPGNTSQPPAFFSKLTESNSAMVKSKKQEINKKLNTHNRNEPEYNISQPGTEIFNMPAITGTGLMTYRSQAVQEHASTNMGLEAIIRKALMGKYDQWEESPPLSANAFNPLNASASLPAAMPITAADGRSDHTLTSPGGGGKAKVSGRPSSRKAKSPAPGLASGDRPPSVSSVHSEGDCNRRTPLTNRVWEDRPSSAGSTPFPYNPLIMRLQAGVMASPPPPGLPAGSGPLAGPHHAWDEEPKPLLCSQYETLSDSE

Histone deacetylase 1 = Histone deacetylase 1 (Homo sapiens, UniProt Q13547); assay: Inhibition of full length recombinant human C-terminal FLAG/His-tagged HDAC1 expressed in baculovirus infected sf9 cells using Boc-Lys-(Ac)-AMC as substrate preincubated for 15 mins followed by substrate addition measured after 60 mins by fluorescence assay
Sequence of Histone deacetylase 1 (Q13547 whole entry): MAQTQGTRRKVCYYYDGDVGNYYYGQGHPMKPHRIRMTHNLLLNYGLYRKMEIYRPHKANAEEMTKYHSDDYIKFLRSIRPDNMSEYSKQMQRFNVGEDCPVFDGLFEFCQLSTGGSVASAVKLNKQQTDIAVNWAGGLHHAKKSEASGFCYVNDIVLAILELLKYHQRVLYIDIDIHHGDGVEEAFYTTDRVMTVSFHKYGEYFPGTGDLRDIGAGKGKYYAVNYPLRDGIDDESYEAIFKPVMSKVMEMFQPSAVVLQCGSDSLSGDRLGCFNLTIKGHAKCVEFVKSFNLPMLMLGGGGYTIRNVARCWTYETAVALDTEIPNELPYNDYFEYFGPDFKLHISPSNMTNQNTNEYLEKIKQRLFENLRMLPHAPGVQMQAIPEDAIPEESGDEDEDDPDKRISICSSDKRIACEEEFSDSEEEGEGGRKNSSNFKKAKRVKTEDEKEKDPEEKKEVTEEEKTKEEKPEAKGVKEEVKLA

Histone deacetylase = assay: Inhibition of HDAC in human HeLa nuclear extract using Boc-Lys-(Ac)-AMC as substrate preincubated for 15 mins followed by substrate addition measured after 60 mins by fluorescence assay; format: protein assay

## CCCc1cc(-c2ccc(F)cc2)n(Cc2ccc(C(=O)NO)cc2)n1
Histone deacetylase 2
  IC50: 2880 nM
A549; Homo sapiens, A549, 96 h
  GI50: 16000 nM
Histone deacetylase 8
  IC50: > 5000 nM
[1]
  IC50: 167 nM
HepG2; Homo sapiens, HepG2, 96 h
  GI50: 6660 nM
[2]
  IC50: 1940 nM
Histone deacetylase 1
  IC50: > 5000 nM
Histone deacetylase
  IC50: 3827 nM

## O=C(CCCCCCC(=O)Nc1ccccc1)NO [VORINOSTAT]
A549
  GI50: 5020 nM
HepG2
  GI50: 22000 nM

## O=C(CCCCCNC(=O)c1cc(-c2ccc(F)cc2)[nH]n1)NO
Histone deacetylase 2
  IC50: 42 nM
A549; Homo sapiens, A549, 96 h
  GI50: 7090 nM
Histone deacetylase 8
  IC50: 3710 nM
[1]
  IC50: 29 nM
HepG2; Homo sapiens, HepG2, 96 h
  GI50: 47600 nM
[2]
  IC50: 36 nM
Histone deacetylase 1
  IC50: 66 nM
Histone deacetylase
  IC50: 58 nM

## Cc1cc(-c2ccc(F)cc2)nn1Cc1ccc(C(=O)NO)cc1
Histone deacetylase 2
  IC50: 114 nM
A549; Homo sapiens, A549, 96 h
  GI50: 11400 nM
Histone deacetylase 8
  IC50: > 5000 nM
[1]
  IC50: 8 nM
HepG2; Homo sapiens, HepG2, 96 h
  GI50: 30000 nM
[2]
  IC50: 69 nM
Histone deacetylase 1
  IC50: 480 nM
Histone deacetylase
  IC50: 40 nM

## Cc1ccc(-c2cc(C)n(Cc3ccc(C(=O)NO)cc3)n2)cc1
Histone deacetylase 2
  IC50: 41 nM
A549; Homo sapiens, A549, 96 h
  GI50: 11200 nM
Histone deacetylase 8
  IC50: > 5000 nM
[1]
  IC50: 7 nM
HepG2; Homo sapiens, HepG2, 96 h
  GI50: 21200 nM
[2]
  IC50: 26 nM
Histone deacetylase 1
  IC50: 133 nM
Histone deacetylase
  IC50: 13 nM

## CCc1cc(-c2ccc(F)cc2)n(Cc2ccc(C(=O)NO)cc2)n1
Histone deacetylase 2
  IC50: 1500 nM
A549; Homo sapiens, A549, 96 h
  GI50: 16700 nM
Histone deacetylase 8
  IC50: > 5000 nM
[1]
  IC50: 69 nM
HepG2; Homo sapiens, HepG2, 96 h
  GI50: 7760 nM
[2]
  IC50: 1840 nM
Histone deacetylase 1
  IC50: 3610 nM
Histone deacetylase
  IC50: 1792 nM

## Cc1ccc(-c2cc(C(F)(F)F)n(Cc3ccc(C(=O)NO)cc3)n2)cc1
Histone deacetylase 2
  IC50: 47 nM
A549; Homo sapiens, A549, 96 h
  GI50: 15500 nM
Histone deacetylase 8
  IC50: > 5000 nM
[1]
  IC50: 16 nM
HepG2; Homo sapiens, HepG2, 96 h
  GI50: 8580 nM
[2]
  IC50: 21 nM
Histone deacetylase 1
  IC50: 110 nM
Histone deacetylase
  IC50: 33 nM

## Cc1ccc(-c2cc(C)nn2Cc2ccc(C(=O)NO)cc2)cc1
Histone deacetylase 2
  IC50: 76 nM
A549; Homo sapiens, A549, 96 h
  GI50: 12400 nM
Histone deacetylase 8
  IC50: > 5000 nM
[1]
  IC50: 29 nM
HepG2; Homo sapiens, HepG2, 96 h
  GI50: 13300 nM
[2]
  IC50: 53 nM
Histone deacetylase 1
  IC50: 694 nM
Histone deacetylase
  IC50: 22 nM

## Cc1cc(-c2ccc3c(c2)OCO3)nn1Cc1ccc(C(=O)NO)cc1
Histone deacetylase 2
  IC50: 40 nM
A549; Homo sapiens, A549, 96 h
  GI50: 28100 nM
Histone deacetylase 8
  IC50: > 5000 nM
[1]
  IC50: 5 nM
HepG2; Homo sapiens, HepG2, 96 h
  GI50: 20800 nM
[2]
  IC50: 36 nM
Histone deacetylase 1
  IC50: 24 nM
Histone deacetylase
  IC50: 8 nM

## O=C(CCCNC(=O)c1cc(-c2ccc(F)cc2)[nH]n1)NO
Histone deacetylase 2
  IC50: 1830 nM
A549; Homo sapiens, A549, 96 h
  GI50: > 100000 nM
Histone deacetylase 8
  IC50: > 5000 nM
[1]
  IC50: 1060 nM
HepG2; Homo sapiens, HepG2, 96 h
  GI50: 88000 nM
[2]
  IC50: 1430 nM
Histone deacetylase 1
  IC50: 3740 nM
Histone deacetylase
  IC50: 2603 nM

## Cc1ccc(-c2cc(C(F)(F)F)nn2-c2ccc(C(=O)NO)cc2)cc1
Histone deacetylase 2
  IC50: 919 nM
A549; Homo sapiens, A549, 96 h
  GI50: > 100000 nM
Histone deacetylase 8
  IC50: > 5000 nM
[1]
  IC50: 359 nM
HepG2; Homo sapiens, HepG2, 96 h
  GI50: > 100000 nM
[2]
  IC50: 736 nM
Histone deacetylase 1
  IC50: 836 nM
Histone deacetylase
  IC50: 1139 nM

## O=C(CCCCNC(=O)c1cc(-c2ccc(F)cc2)[nH]n1)NO
Histone deacetylase 2
  IC50: 883 nM
A549; Homo sapiens, A549, 96 h
  GI50: > 100000 nM
Histone deacetylase 8
  IC50: > 5000 nM
[1]
  IC50: 275 nM
HepG2; Homo sapiens, HepG2, 96 h
  GI50: > 100000 nM
[2]
  IC50: 671 nM
Histone deacetylase 1
  IC50: 1040 nM
Histone deacetylase
  IC50: 644 nM

## O=C(CCCCCCNC(=O)c1cc(-c2ccc(F)cc2)[nH]n1)NO
Histone deacetylase 2
  IC50: 40 nM
A549; Homo sapiens, A549, 96 h
  GI50: 1980 nM
Histone deacetylase 8
  IC50: 2950 nM
[1]
  IC50: 22 nM
HepG2; Homo sapiens, HepG2, 96 h
  GI50: 23200 nM
[2]
  IC50: 35 nM
Histone deacetylase 1
  IC50: 79 nM
Histone deacetylase
  IC50: 43 nM

## O=C(NO)c1ccc(Cn2nc(-c3ccc(F)cc3)cc2Cc2ccccc2)cc1
Histone deacetylase 2
  IC50: 763 nM
Histone deacetylase 8
  IC50: > 5000 nM
[1]
  IC50: 326 nM
[2]
  IC50: 619 nM
Histone deacetylase 1
  IC50: 1880 nM
Histone deacetylase
  IC50: 1028 nM

## CCCc1cc(-c2ccc(F)cc2)nn1Cc1ccc(C(=O)NO)cc1
Histone deacetylase 2
  IC50: 362 nM
A549; Homo sapiens, A549, 96 h
  GI50: 15200 nM
Histone deacetylase 8
  IC50: > 5000 nM
[1]
  IC50: 107 nM
HepG2; Homo sapiens, HepG2, 96 h
  GI50: 16800 nM
[2]
  IC50: 290 nM
Histone deacetylase 1
  IC50: 541 nM
Histone deacetylase
  IC50: 476 nM

## O=C(NO)c1ccc(Cn2nc(Cc3ccccc3)cc2-c2ccc(F)cc2)cc1
Histone deacetylase 2
  IC50: > 5000 nM
Histone deacetylase 8
  IC50: > 5000 nM
[1]
  IC50: 420 nM
[2]
  IC50: > 5000 nM
Histone deacetylase 1
  IC50: > 5000 nM
Histone deacetylase
  IC50: > 5000 nM

## Cc1ccc(-c2cc(C(F)(F)F)n(CCc3ccc(C(=O)NO)cc3)n2)cc1
Histone deacetylase 2
  IC50: 549 nM
A549; Homo sapiens, A549, 96 h
  GI50: > 100000 nM
Histone deacetylase 8
  IC50: > 5000 nM
[1]
  IC50: 78 nM
HepG2; Homo sapiens, HepG2, 96 h
  GI50: 27600 nM
[2]
  IC50: 80 nM
Histone deacetylase 1
  IC50: 352 nM
Histone deacetylase
  IC50: 121 nM

## Cc1ccc(-c2cc(C(F)(F)F)nn2-c2ccc(S(N)(=O)=O)cc2)cc1 [CELECOXIB]
[1]
  IC50: 643 nM
Histone deacetylase 1
  IC50: 1190 nM
Histone deacetylase
  IC50: 1637 nM
